From PubChem BioAssay come the findings set out here.

Assay [1] is described as follows: OD615 S. cerevisiae growth inhibition, permissive medium, pilot counter-assay, permissive growth control for S. cerevisiae lifespan shortening project (AID 705). The settings on record: OD615, 24 h, at 10 µM, active compounds read high. The procedure, abridged:
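System: Engineered DeaD yeast | Buffer or medium: SC raffinose/galactose permissive medium | Doses: 10 µM single dose, 0.25% DMSO | Times: 24 h exposure, 30 °C | Measured by: OD615 turbidity read | Read-out: Yeast growth inhibition indicated by reduced 24 h OD615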

Assay [2] can be described thus: Restrictive medium S. cerevisiae growth inhibition, OD615, pilot screen of yeast lifespan reduction project, restrictive growth control (AID 706;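 active means growth inhibition above a set limit, 3 SD over mean compound inhibition, in both replicates, cut at about 43% in these data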;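 further: modified DeaD lifespan yeast strain shifted to restrictive glucose medium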). The settings on record: OD615, 48 h, at 10 µM, active compounds read high. The procedure, abridged:
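Assay system: engineered S. cerevisiae DeaD strain; Buffer or medium: CSMM-D glucose medium; Dosing: 10 µM compound, 0.25% DMSO; Times: cell pre-growth 4 h, compound exposure 48 h, 30 °C; Detection: absorbance (optical density) measured at 615 nm.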

The nature of assay [3]: viability gain of MRP-1-high H69AR cells under doxorubicin, pilot screen, MRP-1 activator project, CellTiter-Glo, duplicate (AID 807;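 active means viability increase at or above a cutoff of the median across tested compounds plus 3 SD, cut at about 8.5% in these data, passing the limit was not always enough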;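 further: compound pretreatment 18-22 h then 72 h combined with doxorubicin; 0% = doxorubicin alone and 100% = vehicle without doxorubicin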). Particulars: H69AR viability with doxorubicin, CellTiter-Glo luminescence; at 10 µM; active compounds read high.
Assay [4] in a line: growth suppression of beta-catenin knockout HCT116, pilot screen, human colon tumor cells (AID 823;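 active means cell viability at or below a set limit in both duplicate runs, the limit being the all-compound median minus 4 SD, cut at about 23% in these data, passing the limit was not always enough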;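 further: 0% = wells killed by 20 µM Hyamine and 100% = untreated DMSO cell wells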). Particulars: CellTiter-Glo, 60 h, at 10 µM, active compounds read low. For orientation: Cellular ATP, detected with luciferase, serves as a proxy for viable cell number.
Assay [5] is described as follows: growth suppression of PTEN-deleted HCT116, pilot screen, cell-based, HCT116 clonal line, CellTiter-Glo (AID 824;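 active means viability at or below 27.92% in each of two runs, the all-compound median minus 4 SD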;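 further: 0% = 20 µM Hyamine control and 100% = vehicle cell control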). Particulars: 60 h, at 10 µM, active compounds read low.
Assay [6] is described as follows: inhibitors of the yeast RAM network, pilot screen, dse1pr::URA3 reporter, 5-FOA selection (AID 869;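 active means inhibition over a set limit, the all-compound mean plus 3 SD, in both replicate runs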;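 further: 0% = DMSO wells with no growth and 100% = 10 µM 1-NA-PP1 with full growth; RAM network block rescues cells from 5-FOA so hits raise OD615 growth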). The settings on record: S. cerevisiae dse1pr::URA3 5-FOA growth, OD615, 2 d; at 10 µM; active compounds read high; strain carries analog-sensitive mutant Cbk1 kinase.
Assay [7] can be described thus: RAM signaling pathway blockade in yeast – S. cerevisiae, Pdr1DBD-CYC8 efflux-inhibited sensitized strain, primary screen (AID 1298;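 active means RAM network inhibition above 8.4% in each of two replicates, 3 SD over the compound average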;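 further: 0% = DMSO untreated cells without growth and 100% = 10 µM 1-NA-PP1 full growth; higher means more yeast growth rescued from 5-FOA killing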). Particulars: S. cerevisiae cbk1-as DSE1-URA3 strain, 5-FOA growth OD615, 2 d; at 50 µM; active compounds read high.

Each structure is given as a SMILES string. Values without a mark were called inactive. Records with an inconclusive call do not appear. Active and inactive are the calls of the source.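 How the source made its calls, unless noted: active means growth inhibition above 25% in both replicates, a cutoff set 3 SD above the mean; inconclusive means above 25% in only one replicate; inactive means the rest.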

The viability is a read-out of living cells in per cent, often relative to untreated cells. The term inhibition denotes the relative decrease from the control value, in per cent. Consider `COCCCN(C(=O)Nc1ccccc1)C(C)c1ccncc1` (stereo unspecified), for which the growth inhibition in assay [1] is 2.64%; in assay [2] it was -0.975%. In addition, in assay [3], the viability increase is -1.88%. Further, the viability is 101% in assay [4] and 94.3% in assay [5]. The inhibition in assay [6] is 1.18%. For the same compound, the RAM network inhibition in assay [7] was 3.28%.

`O=C(NC1CCCCCC1)c1nnc(Cc2ccc(Cl)cc2)o1`: the growth inhibition in assay [1] was -12.1%; in assay [2] it was 0.195%. In assay [3], the viability increase is 2.9%. Also, the viability in assay [4] is 95.2%; in assay [5] it was 94.5%. In addition, the inhibition in assay [6] is 1.31%. In addition, the RAM network inhibition in assay [7] is 2.19%.

For `CCn1c(SCc2nc(-c3ccccc3)no2)nc2ccccc21`, the results for the growth inhibition in assay [1] and in assay [2] were -12% and 8.5%, respectively. Also, the viability increase in assay [3] was 1.73%. Further, the viability in assay [4] was 93.1%; in assay [5], 92.3%. The inhibition in assay [6] was 0.38%. Besides, the RAM network inhibition in assay [7] is 1.2%.

As to `COCCNS(=O)(=O)c1ccc(C2CNC(=O)C2)cc1` (stereo unspecified), the growth inhibition was -7.18% in assay [1] and -6.89% in assay [2]. Also, in assay [3], the viability increase is -1.08%. Further, the viability is 110% in assay [4] and 104% in assay [5]. In addition, in assay [6], the inhibition was 2.2%. Besides, the RAM network inhibition in assay [7] was -1.51%.

`CCOC(=O)N1CCN(C(=O)c2cnn3ccccc23)CC1`: the figures for the growth inhibition in assay [1] and in assay [2] were -9.02% and -2.02%, respectively. Besides, the viability increase in assay [3] was -1.3%. The values for the viability in assay [4] and in assay [5] were 103% and 100%, respectively. Besides, in assay [6], the inhibition is 4.82%. In assay [7], the RAM network inhibition was -1.68%.

Regarding `Cc1cc(C)cc(N(CC(=O)NC2CC3CCC2C3)S(C)(=O)=O)c1` (stereo unspecified), the figures for the growth inhibition in assay [1] and in assay [2] were -11.4% and -10.6%, respectively. For the same compound, in assay [3], the viability increase was -0.31%. Also, the results for the viability in assay [4] and in assay [5] were 90.4% and 88%, respectively. For the same compound, the inhibition in assay [6] is -0.04%. Moreover, in assay [7], the RAM network inhibition was 2.79%.

In the case of `CC(C)n1c(NCc2cc(Cl)ccc2O)nc2ccccc21`, the growth inhibition is -3.83% in assay [1] and -7.78% in assay [2]. The viability increase in assay [3] was -0.71%. Also, the viability in assay [4] was 88.8%; in assay [5], 87.9%. Further, the inhibition in assay [6] was -0.06%. Further, the RAM network inhibition in assay [7] was 1.06%.

Consider `Brc1ccc(-c2nnc3sc(CNCc4ccc5c(c4)OCO5)cn23)cc1`, for which the growth inhibition in assay [1] is 5.46%; in assay [2], 20.8%. Besides, the viability increase in assay [3] is -0.67%. Besides, the viability in assay [4] was 99.6%; in assay [5], 99.8%. In addition, in assay [6], the inhibition was 1.17%. For the same compound, in assay [7], the RAM network inhibition is 1.64%.

For the compound `COCc1cc(C)nc(N2CCN(c3ccccc3)CC2)c1C#N`, the growth inhibition was -15.6% in assay [1] and -7.64% in assay [2]. Also, the viability increase in assay [3] was 0.13%. The viability in assay [4] is 86.3%; in assay [5], 81.9%. Moreover, in assay [6], the inhibition is 2.28%. The RAM network inhibition in assay [7] is 6.31%.

Regarding `CCOC(=O)c1ccc2c(c1)NC(=O)C(N1CCN(c3ccc(OC)cc3)CC1)S2` (stereo unspecified), the growth inhibition in assay [1] is 0.455%; in assay [2], -5.2%. The viability increase in assay [3] was -7.1%. Besides, the viability in assay [4] is 74.6%; in assay [5], 51.8%. Moreover, the inhibition in assay [6] is 4.31%. Further, the RAM network inhibition in assay [7] is 6.45%.

As to `CC(C)=CC1C(C(=O)Nc2ccc(Br)cn2)C1(C)C` (stereo unspecified), the figures for the growth inhibition in assay [1] and in assay [2] were -14.6% and -19.1%, respectively. For the same compound, the viability increase in assay [3] was -0.01%. For the same compound, the viability in assay [4] is 60.7%; in assay [5], 63.2%. For the same compound, the inhibition in assay [6] is 3.15%. For the same compound, the RAM network inhibition in assay [7] was 4.66%.

On to `Cc1ccc(C(=O)NCCn2cc(SCC(=O)Nc3cc(C)on3)c3ccccc32)cc1`, for which the growth inhibition in assay [1] is -3.4%; in assay [2], 9.18%. The viability increase in assay [3] was 1.75%. Further, the viability in assay [4] is 87.4%; in assay [5], 96.9%. Moreover, in assay [6], the inhibition is 0.015%. For the same compound, the RAM network inhibition in assay [7] was 0.42%.

Turning to `Cn1c(C(=O)N2CCN(c3ccccc3F)CC2)cc2c(=O)n(C)c3ccccc3c21`, the growth inhibition in assay [1] was -2.8%; in assay [2], -4.68%. For the same compound, the viability increase in assay [3] was -2.61%. Besides, the results for the viability in assay [4] and in assay [5] were 100% and 98.6%, respectively. The inhibition in assay [6] is 2.54%. In addition, the RAM network inhibition in assay [7] is 1.59%.

As for `N#CC1=C(N)C(C#N)(C#N)C2(C(=O)Nc3ccccc32)C2CCCC=C12` (stereo unspecified), the growth inhibition is 5.05% in assay [1] and -12.2% in assay [2]. Also, in assay [3], the viability increase was -4.96%. In addition, the viability in assay [4] is 91.5%; in assay [5], 82.6%. For the same compound, the inhibition in assay [6] was 0.71%. In assay [7], the RAM network inhibition is 0.83%.

Consider `CC1(C)Cc2c(c(N3CCOCC3)nc3sc(C(=O)N4CCCCC4)c(N)c23)CO1`, for which the growth inhibition in assay [1] was 2.35%; in assay [2], 29.3%. For the same compound, the viability increase in assay [3] is -4.48%. The viability in assay [4] was 100%; in assay [5], 96.6%. Further, the inhibition in assay [6] was 2.62%. In assay [7], the RAM network inhibition is 3.43%.

For the compound `O=C(NCCCN1CCCC1)c1ccc(CS(=O)(=O)c2ccc(Br)cc2)o1`, the growth inhibition in assay [1] was -5.7%; in assay [2], -13.3%. Besides, in assay [3], the viability increase is -0.99%. Further, the viability is 90.6% in assay [4] and 96.5% in assay [5]. In addition, in assay [6], the inhibition was 1.63%. The RAM network inhibition in assay [7] was 2.23%.

As for `O=C(C1CCN(S(=O)(=O)c2cccc3cccnc23)CC1)N1CCn2c1nc1ccccc12`, the growth inhibition in assay [1] is -1.95%; in assay [2] it was -3.35%. For the same compound, in assay [3], the viability increase was -1.86%. The viability in assay [4] is 87.7%; in assay [5] it was 83.2%. In addition, in assay [6], the inhibition was 2.52%. Moreover, the RAM network inhibition in assay [7] was -1.55%.

Consider `CCN1CCCC1CNC(=O)c1cc2c(-c3ccc(Cl)cc3)nn(C)c2s1` (stereo unspecified), for which the growth inhibition in assay [1] was -7.45%; in assay [2] it was 10.1%. Also, in assay [3], the viability increase is -8.33%. Moreover, the viability was 2.03% (active) in assay [4] and 2.04% (active) in assay [5]. Besides, in assay [6], the inhibition is 1.31%. The RAM network inhibition in assay [7] is 8.33%.
